Activity calls are given as the source filed them. The calls are words filed in the database; no cut-off is given here.
Key:
Staphylococcus aureus [1] = assay: Antibacterial activity against methicillin-resistant Staphylococcus aureus GRE2272 assessed as inhibition of bacterial growth; format: functional, organism-based
Staphylococcus aureus [2] = assay: Antibacterial activity against methicillin-resistant Staphylococcus aureus GRE2372 assessed as inhibition of bacterial growth; format: functional, organism-based
Staphylococcus aureus [3] = assay: Antibacterial activity against methicillin-resistant Staphylococcus aureus GRE2691 assessed as inhibition of bacterial growth; format: functional, organism-based
Escherichia coli [4] = assay: Antibacterial activity against wild type Escherichia coli K-12 assessed as inhibition of bacterial growth; format: functional, organism-based
[5] = Inhibition of Escherichia coli K-12 70S ribosome poly(U)-programmed ribosome (complex C) bearing tRNAPhe at E-site and Ac[3H]Phe-tRNA at P-site assessed as reduction in peptide bond formation using puromycin(S) substrate
Staphylococcus aureus [6] = assay: Antibacterial activity against wild type Staphylococcus aureus assessed as inhibition of bacterial growth; format: functional, organism-based
Escherichia coli [7] = assay: Antibacterial activity against Escherichia coli Rosetta(DE3) containing rare tRNA genes and chloramphenicol resistant gene in pLysS plasmid assessed as inhibition of bacterial growth; format: functional, organism-based
In short: (§1)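 IC50 from bacterial cultures grown in LB medium without drug or with drug across a range of concentrations, reported in μM. Three independent experiments, each with two replicates, given as mean±SD.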

Escherichia coli [8] = assay: Antibacterial activity against Escherichia coli BL21(DE3) expressing delta-tolC gene assessed as inhibition of bacterial growth; format: functional, organism-based; in short: as §1

Compound | growth inhibition (GI) (Staphylococcus aureus [1]) | growth inhibition (GI) (Staphylococcus aureus [2]) | growth inhibition (GI) (Staphylococcus aureus [3]) | Ki [5] [µM] | further results
NC[C@H]1O[C@H](O[C@H]2[C@H](O)[C@@H](O[C@H]3O[C@H](CO)[C@@H](O)[C@H](N)[C@H]3O)[C@H](N)C[C@@H]2N)[C@H](O)[C@@H](O)[C@@H]1O | inactive | inactive | inactive |  | 
O=C(N[C@H](CO)[C@H](O)c1ccc([N+](=O)[O-])cc1)c1nc[nH]n1 |  |  |  | 1 | IC50 (Staphylococcus aureus [1]): > 100 µM; IC50 (Escherichia coli [4]): > 300 µM; IC50 (Staphylococcus aureus [6]): > 100 µM; IC50 (Staphylococcus aureus [2]): > 100 µM; IC50 (Escherichia coli [7]): > 300 µM; IC50 (Staphylococcus aureus [3]): > 100 µM; IC50 (Escherichia coli [8]): > 300 µM
NCCCCNC(=O)CCC(=O)N[C@H](CO)[C@H](O)c1ccc([N+](=O)[O-])cc1 [listing 1 of 2 here] |  |  |  | 0.9 | 
NCCCCN(CCCN)C(=O)CCC(=O)N[C@H](CO)[C@H](O)c1ccc([N+](=O)[O-])cc1 [listing 1 of 2 here] |  |  |  |  | IC50 (Staphylococcus aureus [1]): > 100 µM; IC50 (Escherichia coli [4]): > 150 µM; IC50 (Staphylococcus aureus [6]): 12.7 µM; IC50 (Staphylococcus aureus [2]): > 100 µM; IC50 (Escherichia coli [7]): > 100 µM; IC50 (Staphylococcus aureus [3]): > 200 µM; IC50 (Escherichia coli [8]): > 100 µM
Cc1onc(-c2ccccc2)c1C(=O)N[C@@H]1C(=O)N2[C@@H]1SC(C)(C)[C@@H]2C(=O)O | inactive | inactive | inactive |  | 
CC(=O)O[C@H]1C[C@@]2(C)[C@@H](C[C@@H](O)[C@H]3[C@@]4(C)CC[C@@H](O)[C@@H](C)[C@@H]4CC[C@@]32C)/C1=C(\CCC=C(C)C)C(=O)O | inactive | inactive | inactive |  | 
NCCCNCCCCNCCCNC(=O)CCC(=O)N[C@H](CO)[C@H](O)c1ccc([N+](=O)[O-])cc1 |  |  |  | 0.75 | 
CC(=O)N[C@@H]1[C@H](Oc2c3cc4cc2Oc2ccc(cc2Cl)[C@@H](O[C@@H]2O[C@@H](CO)[C@@H](O)[C@H](O)[C@@H]2NC(C)=O)[C@@H]2NC(=O)[C@H](NC(=O)[C@@H]4NC(=O)[C@H]4NC(=O)[C@@H](Cc5ccc(c(Cl)c5)O3)NC(=O)[C@H](N)c3ccc(O)c(c3)Oc3cc(O)cc4c3)c3ccc(O)c(c3)-c3c(O[C@H]4O[C@H](CO)[C@@H](O)[C@@H](O)[C@@H]4O)cc(O)cc3[C@@H](C(=O)O)NC2=O)O[C@@H](CO)[C@@H](O)[C@@H]1O | Active | Active | Active |  | 
CC[C@H]1OC(=O)[C@H](C)[C@@H](O[C@H]2C[C@@](C)(OC)[C@@H](O)[C@H](C)O2)[C@H](C)[C@@H](O[C@@H]2O[C@H](C)C[C@H](N(C)C)[C@H]2O)[C@](C)(O)C[C@@H](C)C(=O)[C@H](C)[C@@H](O)[C@]1(C)O | inactive | inactive | inactive |  | 
NCCCN(CCCCN(Cc1ccccc1)Cc1ccccc1)C(=O)CCC(=O)N[C@H](CO)[C@H](O)c1ccc([N+](=O)[O-])cc1 |  |  |  | 0.28 | 
CO[C@@]1(NC(=O)Cc2cccs2)C(=O)N2C(C(=O)O)=C(COC(N)=O)CS[C@@H]21 | inactive | inactive | inactive |  | 
CCCCCCCCCC(=O)N[C@@H](Cc1c[nH]c2ccccc12)C(=O)N[C@H](CC(N)=O)C(=O)N[C@@H](CC(=O)O)C(=O)N[C@@H]1C(=O)NCC(=O)N[C@@H](CCCN)C(=O)N[C@@H](CC(=O)O)C(=O)N[C@H](C)C(=O)N[C@@H](CC(=O)O)C(=O)NCC(=O)N[C@H](CO)C(=O)N[C@@H]([C@H](C)CC(=O)O)C(=O)N[C@@H](CC(=O)c2ccccc2N)C(=O)O[C@@H]1C | Active | Active | Active |  | 
NCCCCN(CCCN)C(=O)CCC(=O)N[C@H](CO)[C@H](O)c1ccc([N+](=O)[O-])cc1 [listing 2 of 2 here] |  |  |  | 1.2 | 
NCCCCNC(=O)c1ccccc1C(=O)N[C@H](CO)[C@H](O)c1ccc([N+](=O)[O-])cc1 [listing 1 of 2 here] |  |  |  |  | IC50 (Staphylococcus aureus [1]): > 200 µM; IC50 (Escherichia coli [4]): > 200 µM; IC50 (Staphylococcus aureus [2]): > 200 µM; IC50 (Escherichia coli [7]): > 200 µM; IC50 (Staphylococcus aureus [3]): > 200 µM; IC50 (Escherichia coli [8]): > 200 µM
NCCCCNC(=O)c1ccccc1C(=O)N[C@H](CO)[C@H](O)c1ccc([N+](=O)[O-])cc1 [listing 2 of 2 here] |  |  |  | 8.45 | 
COc1cccc(OC)c1C(=O)N[C@@H]1C(=O)N2[C@@H]1SC(C)(C)[C@@H]2C(=O)O | inactive | inactive | inactive |  | 
CCC[C@@H]1C[C@@H](C(=O)N[C@@H]([C@H]2O[C@H](SC)[C@H](O)[C@@H](O)[C@H]2O)[C@H](C)Cl)N(C)C1 | inactive | inactive | Active |  | 
CN(C)[C@@H]1C(O)=C(C(N)=O)C(=O)[C@@]2(O)C(O)=C3C(=O)c4c(O)cccc4[C@@](C)(O)[C@H]3C[C@@H]12 | inactive | Active | inactive |  | 
CO[C@H]1/C=C/O[C@@]2(C)Oc3c(C)c(O)c4c(O)c(c(/C=N/N5CCN(C)CC5)c(O)c4c3C2=O)NC(=O)/C(C)=C\C=C\[C@H](C)[C@H](O)[C@@H](C)[C@@H](O)[C@@H](C)[C@H](OC(C)=O)[C@@H]1C | Active | inactive | Active |  | 
GENTAMICIN | inactive | Active | inactive |  | 
CN[C@H](CC(C)C)C(=O)N[C@H]1C(=O)N[C@@H](CC(N)=O)C(=O)N[C@H]2C(=O)N[C@H]3C(=O)N[C@H](C(=O)N[C@H](C(=O)O)c4cc(O)cc(O)c4-c4cc3ccc4O)[C@H](O)c3ccc(c(Cl)c3)Oc3cc2cc(c3O[C@@H]2O[C@H](CO)[C@@H](O)[C@H](O)[C@H]2O[C@H]2C[C@](C)(N)[C@H](O)[C@H](C)O2)Oc2ccc(cc2Cl)[C@H]1O | Active | Active | Active |  | 
NCCCCNC(=O)CCC(=O)N[C@H](CO)[C@H](O)c1ccc([N+](=O)[O-])cc1 [listing 2 of 2 here] |  |  |  |  | IC50 (Staphylococcus aureus [1]): > 200 µM; IC50 (Escherichia coli [4]): > 200 µM; IC50 (Staphylococcus aureus [2]): > 200 µM; IC50 (Escherichia coli [7]): > 200 µM; IC50 (Staphylococcus aureus [3]): > 200 µM; IC50 (Escherichia coli [8]): > 200 µM
O=C(CCNC(=O)c1nc[nH]n1)N[C@H](CO)[C@H](O)c1ccc([N+](=O)[O-])cc1 |  |  |  | 4 | IC50 (Staphylococcus aureus [1]): > 100 µM; IC50 (Escherichia coli [4]): > 200 µM; IC50 (Staphylococcus aureus [6]): 66 µM; IC50 (Staphylococcus aureus [2]): > 100 µM; IC50 (Escherichia coli [7]): > 200 µM; IC50 (Staphylococcus aureus [3]): > 100 µM; IC50 (Escherichia coli [8]): > 200 µM
NCCCCNCCCCNCCCNC(=O)[C@@H](NC(=O)C(Cl)Cl)[C@H](O)c1ccc([N+](=O)[O-])cc1 |  |  |  | 5 | 

Source: ChEMBL document CHEMBL3585321, “Synthesis and antimicrobial activity of chloramphenicol-polyamine conjugates” (Bioorg Med Chem, 2015)
